Test results from paper PMC3544189 (ACS medicinal chemistry letters, 2012).
Entries after “also recorded” stand apart in the source; their conditions may differ.

Tests used:
[1] = tested on: chymotrypsin-like proteasome activity (20S proteasome + PA28); experiment: Inhibition of chymotrypsin-like proteasome activity in the presence of PA28; type: biochemical, human
Outline: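 The proteasome was activated by the cellular activator PA28 and then exposed to test compound. Chymotrypsin-like activity was read by Suc-LLVY-AMC fluorescence, with proteasome plus substrate as background. IC50 was the concentration inhibiting PA28-present chymotrypsin-like activity by 50%. Values are mean ± SD of three independent experiments.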

[2] = tested on: chymotrypsin-like activity of human 20S proteasome; type: biochemical; settings: for Proteasome activation (in words): chymotrypsin-like activity, absence of PA28
Outline: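 Without PA28, proteasome was exposed to test compound. Chymotrypsin-like activity was followed by cleavage of the fluorogenic substrate Suc-LLVY-AMC, read in relative fluorescence units against a proteasome-plus-substrate background. EC50 was the concentration raising activity to 50% of its maximum level. Values are mean ± SD of three independent experiments.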

proteasome [3] = settings: cited from earlier work
[4] = tested on: PA28-activated proteasome inhibited by Aβ1-42; experiment: Antagonism of Aβ1-42 inhibition of PA28-activated proteasome by compound 2; type: biochemical; settings: compound 2 at 14, 28, 56 μM; Aβ1-42 10 μg/ml; PA28 1.8 μg/ml
proteasome [5] = settings: cited from earlier work; remark: listed apart in the source
proteasome [6] = settings: cited from earlier work; remark: listed apart in the source
[7] = biological target: PA28-activated proteasome; experiment: Inhibition of PA28-activated proteasome by Aβ1-42; type: biochemical; settings: PA28 1.8 μg/ml

| Molecule | Proteasome inhibition (in words) [1] | Proteasome activation (in words) [2] | other results |
| --- | --- | --- | --- |
| COC(=O)CC[C@@H](C)[C@H]1CC[C@H]2[C@@H]3CC[C@@H]4C[C@@H](NC(=O)CCCCCC(=O)O)CC[C@]4(C)[C@H]3CC[C@]12C [Compound 7] | inhibited the proteasome | did not activate the proteasome |  |
| CCOC(=O)CC[C@@H](C)[C@H]1CC[C@H]2[C@@H]3CC[C@@H]4C[C@H](OC(=O)CCCCCC(=O)O)CC[C@]4(C)[C@H]3CC[C@]12C [Compound 3] |  | completely abrogated the proteasome activation activity |  |
| COC(=O)CC[C@@H](C)[C@H]1CC[C@H]2[C@@H]3CC[C@@H]4C[C@@H](OC(=O)CCCCCC(=O)O)CC[C@]4(C)[C@H]3CC[C@]12C [Compound 5] | inhibited the proteasome | did not activate the proteasome |  |
| COC(=O)CC[C@@H](C)[C@H]1CC[C@H]2[C@@H]3CC[C@@H]4C[C@H](NC(=O)CCCCCC(=O)O)CC[C@]4(C)[C@H]3CC[C@]12C [Compound 6] |  |  | Increase of proteasome activation activity relative to compound 2 ([2]; C3 amide versus C3 ester): approximately two-fold |
| COC(=O)CC[C@@H](C)[C@H]1CC[C@H]2[C@@H]3CC[C@@H]4C[C@H](OC(=O)CCCCCC(=O)O)CC[C@]4(C)[C@H]3CC[C@]12C [Compound 2, 3α-O-pimeloyl-lithocholic acid methyl ester] |  | active in proteasome activation | Proteasome inhibition in previous study (in words) (proteasome [3]): inactive in proteasome inhibition; Antagonism of Aβ1-42-mediated proteasome inhibition (in words) [4]: antagonized the Aβ1-42-mediated proteasome inhibition in a dose dependent manner; also recorded: potently antagonized; also recorded: completely reverse |
| CN(C)c1ccc2nc3ccc(=[N+](C)C)cc-3sc2c1 [methylene blue] |  |  | Enhancement of proteasome activity (in words) (proteasome [5]): slightly enhance proteasome activity |
| polylysine |  |  | Concentration reported for proteasome activation (proteasome [6]): 1 mg/mL |
| COC(=O)CC[C@@H](C)[C@H]1CC[C@H]2[C@@H]3CC[C@@H]4C[C@@H](N)CC[C@]4(C)[C@H]3CC[C@]12C [Compound 9, 3-β-amino-lithocholic acid methyl ester] | inhibited the proteasome | did not activate the proteasome |  |
| C/C=C1/[C@H](O[C@@H]2O[C@H](CO)[C@@H](O)[C@H](O)[C@H]2O)OC=C(C(=O)OC)[C@H]1CC(=O)OCCc1ccc(O)c(O)c1 [Oleuropein, reference compound] |  | did not show any significant activity; also recorded: did not activate the proteasome | Proteasome activation over background proteasome activity (proteasome [6]; absence of cellular proteasome activators): approximately 1.5 fold; Concentration reported to enhance proteasome activities in vitro (proteasome [6]): 0.5 µg/mL |
| CCCCCCCCCCCCOS(=O)(=O)[O-].[Na+] [SDS] |  |  | Concentration reported for proteasome activation (proteasome [6]): 0.05% |
| Aβ1-42: amyloid beta peptide 1-42, the likely pathogenic form of Aβ |  |  | Inhibition of PA28-activated proteasome (in words) [7]: inhibited the proteasome in a dose dependent manner |
| C[C@H](CCC(=O)O)[C@H]1CC[C@H]2[C@@H]3CC[C@@H]4C[C@H](O)CC[C@]4(C)[C@H]3CC[C@]12C [Lithocholic acid, lithocholic acid, reference compound] | weak proteasome inhibitor | did not activate the proteasome |  |
| CNC(=O)CC[C@@H](C)[C@H]1CC[C@H]2[C@@H]3CC[C@@H]4C[C@H](OC(=O)CCCCCC(=O)O)CC[C@]4(C)[C@H]3CC[C@]12C [Compound 4] |  | completely abrogated the proteasome activation activity |  |
